# Reference: ChEMBL document CHEMBL1155808, “Antitumor activity of bis-indole derivatives” (J Med Chem, 2008)
# The source made the active and inactive calls. The rule behind the calls is not given here. Where a SMILES comes first, the peptide text is derived from it. The star is where a group is joined. Cbz = O=C(OCc1ccccc1)*
# What was measured:
# [1] = Cytotoxicity against human leukemia cells; type: functional; details: Leukemia cell; for CC50: read-out: pLC50 (the source's name) (converted); for TGI: read-out: pTGI (converted)
# In short: (§1)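 NCI 60-cell-line human tumour screen, with subpanels for leukemia, melanoma, lung, colon, kidney, ovary, breast, prostate and CNS. Compounds were dissolved in DMSO and tested at five ten-fold dilutions, highest 10^-4 M (10^-3 M for some). Endpoints were GI50, TGI and LC50, reported as negative log molar. Some compounds were assayed once, others two or three times.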
# [2] = Cytotoxicity against human ovarian cancer cells; type: functional; details: Cancer cell lines
# [3] = Inhibition of plasma membrane electron transport pathway in human B1647 cells by WST1 reduction assay; type: cell-based
# In short: (§2)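 Cells at 10^5 per well in 0.1 ml pretreated 30 min with compound in DMSO (<0.1% final), then WST-1/mPMS added (final 500 µM and 20 µM); WST-1 reduction followed in real time at 450 nm; averages ± S.E.M. of four independent experiments.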
# [4] = Cytotoxicity against human prostate cancer cells; type: functional; details: Cancer cell lines; in short: as §1
# [5] = Cytotoxicity against human central nervous system cancer cells; type: functional; details: Cancer cell lines; in short: as §1
# [6] = Cytotoxicity against human melanoma cells; type: functional; details: Melanoma cell
# [7] = Inhibition of plasma membrane electron transport pathway in human HL60 cells by WST1 reduction assay; type: cell-based; details: HL-60; in short: as §2
# Mo7e = assay: Antiproliferative activity against human Mo7e cells after 48 hrs by MTT assay; type: functional, cell-based
# [8] = Inhibition of plasma membrane electron transport pathway in mitochondrial gene-knockout human HL60p'0 cells by WST1 reduction assay; in short: as §2
# B1647 = assay: Antiproliferative activity against human B1647 cells after 48 hrs by MTT assay; type: functional, cell-based
# [9] = Inhibition of plasma membrane electron transport pathway in human Mo7e cells by WST1 reduction assay; type: cell-based; in short: as §2
# [10] = Cytotoxicity against human Non-small cell lung carcinoma cells; type: functional; in short: as §1
# [11] = Inhibition of plasma membrane electron transport pathway in human HEL cells by WST1 reduction assay; type: cell-based; in short: as §2
# HEL = assay: Antiproliferative activity against human HEL cells after 48 hrs by MTT assay; type: functional, cell-based
# [12] = Cytotoxicity against human renal cancer cells; type: functional; details: Cancer cell lines; for CC50: read-out: pLC50 (the source's name) (converted); for TGI: read-out: pTGI (converted); in short: as §1
# [13] = Cytotoxicity against human breast cancer cells; type: functional; details: Cancer cell lines; for TGI: read-out: pTGI (converted)
# In short: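 MTT cytotoxicity assay in breast cancer cell lines; proliferation expressed as percent growth inhibition relative to vehicle-treated control cells; IC50 reported.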
# [14] = Cytotoxicity against human colon cancer cells; type: functional; details: Cancer cell lines; in short: as §1
# Mus musculus [15] = assay: Toxicity in human HL60(TB) cells xenografted mouse assessed as mean net weight loss at 200 mg/kg, ip dosed as Q4Dx3, day 7 schedule measured on day 14; type: organism-based; set-up: dose 200 mg/kg, route intraperitoneal; details: in vivo
# [16] = Antitumor activity against human HL60(TB) cells xenografted in mouse assessed as effect on tumor growth at 134 mg/kg, ip dosed as Q4Dx3, day 7 schedule measured on day 19 relative to control; type: functional, HL-60(TB); details: route intraperitoneal
# Mus musculus [17] = assay: Toxicity in human HL60(TB) cells xenografted mouse assessed as drug induced death at 134 mg/kg, ip dosed as Q4Dx3, day 7 schedule measured on day 14; type: organism-based; set-up: dose 134 mg/kg, route intraperitoneal; details: in vivo
# Mus musculus [18] = assay: Toxicity in human HL60(TB) cells xenografted mouse assessed as drug induced death at 90 mg/kg, ip dosed as Q4Dx3, day 7 schedule measured on day 22; type: organism-based; set-up: dose 90 mg/kg, route intraperitoneal; details: in vivo
# Mus musculus [19] = assay: Toxicity in human HL60(TB) cells xenografted mouse assessed as drug induced death at 200 mg/kg, ip dosed as Q4Dx3, day 7 schedule measured on day 14; type: organism-based; set-up: dose 200 mg/kg, route intraperitoneal; details: in vivo
# [20] = Antitumor activity against human HL60(TB) cells xenografted in mouse assessed as tumor growth delay at 200 mg/kg, ip dosed as Q4Dx3, day 7 schedule relative to control; type: functional, HL-60(TB); details: route intraperitoneal
# Mus musculus [21] = assay: Toxicity in human HL60(TB) cells xenografted mouse assessed as mean net weight loss at 90 mg/kg, ip dosed as Q4Dx3, day 7 schedule measured on day 22; type: organism-based; set-up: dose 90 mg/kg, route intraperitoneal; details: in vivo
# [22] = Antitumor activity against human HL60(TB) cells xenografted in mouse assessed as net log cell kill at 200 mg/kg, ip dosed as Q4Dx3, day 7 schedule relative to control; type: functional, HL-60(TB); details: route intraperitoneal
# Mus musculus [23] = assay: Toxicity in ip dosed mouse assessed as maximum tolerated dose after 14 days; type: organism-based; details: in vivo, 336 h
# In short: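 Mice received a single i.p. injection of 400 mg/kg. If the animal survived 14 days, MTD was 400 mg/kg. If it died, the dose was lowered to 200 mg/kg and then halved repeatedly until a tolerated dose was found, which was taken as the MTD.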
# [24] = Antitumor activity against human HL60(TB) cells xenografted in mouse assessed as net log cell kill at 134 mg/kg, ip dosed as Q4Dx3, day 7 schedule relative to control; type: functional, HL-60(TB); details: route intraperitoneal
# [25] = Antitumor activity against human HL60(TB) cells xenografted in mouse assessed as tumor growth delay at 90 mg/kg, ip dosed as Q4Dx3, day 7 schedule day 7 schedule measured on day 19 relative to control; type: functional, HL-60(TB); details: route intraperitoneal
# [26] = Antitumor activity against human HL60(TB) cells xenografted in mouse assessed as tumor growth delay at 90 mg/kg, ip dosed as Q4Dx3, day 7 schedule relative to control; type: functional, HL-60(TB); details: route intraperitoneal
# Mus musculus [27] = assay: Toxicity in human HL60(TB) cells xenografted mouse assessed as mean net weight loss at 134 mg/kg, ip dosed as Q4Dx3, day 7 schedule measured on day 14; type: organism-based; set-up: dose 134 mg/kg, route intraperitoneal; details: in vivo
# [28] = Antitumor activity against human HL60(TB) cells xenografted in mouse assessed as effect on tumor growth at 200 mg/kg, ip dosed as Q4Dx3, day 7 schedule measured on day 19 relative to control; type: functional, HL-60(TB); details: route intraperitoneal
# [29] = Antitumor activity against human HL60(TB) cells xenografted in mouse assessed as tumor growth delay at 134 mg/kg, ip dosed as Q4Dx3, day 7 schedule relative to control; type: functional, HL-60(TB); details: route intraperitoneal
# [30] = Antitumor activity against human HL60(TB) cells xenografted in mouse assessed as net log cell kill at 90 mg/kg, ip dosed as Q4Dx3, day 7 schedule relative to control; type: functional, HL-60(TB); details: route intraperitoneal
# MCF7 [31] = assay: Cytotoxicity against human MCF7 cells; type: functional, cell-based
# MCF7 [32] = assay: Inhibition of proteasome in human MCF7 cells assessed as effect on stability of BCA2 protein at 1 umol/L in presence of cyclohexamide after 8 hrs by Western blot
# In short: (§3)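 MCF7 cells, 1×10^6 seeded per well, grown overnight; cycloheximide 100 μmol/L added alone or with MG-132 (10 μmol/L) or compound, total 8 and 16 h; lysates Western blotted with anti-BCA2, anti-C-erbB2 and β-actin antibodies; BCA2 and C-erbB2 levels expressed relative to β-actin by densitometry.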
# MCF7 [33] = assay: Inhibition of proteasome in human MCF7 cells assessed as increase in stability of BCA2 protein at 10 umol/L in presence of cyclohexamide after 16 hrs by Western blot; in short: as §3
# MCF7 [34] = assay: Inhibition of proteasome in human MCF7 cells assessed as effect on stability of BCA2 protein at 10 umol/L in presence of cyclohexamide after 8 hrs by Western blot; in short: as §3
# MDA-MB-231 = assay: Cytotoxicity against human MDA-MB-231 cells; type: functional, cell-based
# [35] = read-out: pLC50 (the source's name) (converted)
smiles,measurement,setting,value
O=C1Nc2ccc(O)cc2/C1=C\c1cccc(/C=C2/C(=O)Nc3ccc(O)cc32)n1,GI50,[1],17.4 µM
same,CC50,[1],93.3 µM
same,TGI,[1],55 µM
same,GI50,[2],83.2 µM
same,IC50,[3],40 µM
same,GI50,[4],20 µM
same,GI50,[5],40.7 µM
same,GI50,[6],83.2 µM
same,IC50,[7],> 117 µM
same,Activity,Mo7e,Active
same,IC50,[8],> 117 µM
same,Activity,B1647,Active
same,IC50,[9],40 µM
same,GI50,[10],33.9 µM
same,IC50,[11],40 µM
same,Activity,HEL,Active
same,GI50,[12],34.7 µM
same,CC50,[12],95.5 µM
same,TGI,[12],69.2 µM
same,GI50,[13],40.7 µM
same,TGI,[13],85.1 µM
same,GI50,[14],38.9 µM
COc1ccc2c(c1)/C(=C\c1cccc(/C=C3/C(=O)Nc4ccc(OC)cc43)n1)C(=O)N2,Activity,Mus musculus [15],10%
same,T/C,[16],6.4%
same,Activity,Mus musculus [17],Non-toxic
same,Activity,Mus musculus [18],Non-toxic
same,Activity,Mus musculus [19],Non-toxic
same,Activity,[20],48%
same,Activity,Mus musculus [21],9.1%
same,LCK,[22],-0.8
same,MTD,Mus musculus [23],400 mg/kg
same,GI50,[1],0.617 µM
same,CC50,[1],57.5 µM
same,TGI,[1],3.8 µM
same,GI50,[2],1.12 µM
same,CC50,[2]; [35],46.8 µM
same,TGI,[2]; read-out: pTGI (converted),9.33 µM
same,IC50,[3],30 µM
same,GI50,[4],1.66 µM
same,CC50,[4]; [35],69.2 µM
same,TGI,[4]; read-out: pTGI (converted),9.33 µM
same,LCK,[24],-1.8
same,GI50,[5],1.62 µM
same,CC50,[5]; [35],63.1 µM
same,TGI,[5]; read-out: pTGI (converted),12.9 µM
same,GI50,[6],0.891 µM
same,CC50,[6]; [35],13.5 µM
same,T/C,[25],138%
same,Activity,[26],25%
same,IC50,[7],> 117 µM
same,Activity,Mo7e,Active
same,Activity,Mus musculus [27],6.4%
same,IC50,[8],> 117 µM
same,T/C,[28],90%
same,Activity,B1647,Active
same,IC50,[9],30 µM
same,GI50,[10],1.7 µM
same,CC50,[10]; [35],43.7 µM
same,TGI,[10]; read-out: pTGI (converted),10.7 µM
same,IC50,[11],30 µM
same,Activity,HEL,Active
same,GI50,[12],1.45 µM
same,CC50,[12],24 µM
same,TGI,[12],4.27 µM
same,GI50,[13],1.48 µM
same,CC50,[13]; [35],81.3 µM
same,TGI,[13],14.8 µM
same,GI50,[14],0.794 µM
same,CC50,[14]; [35],30.9 µM
same,TGI,[14]; read-out: pTGI (converted),4.68 µM
same,Activity,[29],-17%
same,LCK,[30],-1.1
CC(C)C[C@@H](C=O)NC(=O)[C@H](CC(C)C)NC(=O)[C@H](CC(C)C)NC(=O)OCc1ccccc1 [MG-132] (Cbz-Leu-Leu-Leu-aldehyde),IC50,MCF7 [31],0.3 µM
same,Activity,MCF7 [32],inactive
same,fold change (FC),MCF7 [33],> 10
same,Activity,MCF7 [34],Active
same,IC50,MDA-MB-231,0.25 µM
